RBBP9 inhibitor: human RBBP9 inhibitors, primary screen, biochemical, fluorescence polarization, FP-Rh probe, HTS; Serine hydrolase RBBP9 (Homo sapiens), O75884; recombinant RBBP9; inhibition, % at 7.94 µM; 0.2% of 220,000 active;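 active means inhibition above the campaign mean of all tested compounds plus 3 SD, cut at about 14% in these data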;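 further: plate controls were DMSO wells with RBBP9 for no effect and wells lacking RBBP9 protein for full effect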
Target sequence (O75884 whole entry, looked up): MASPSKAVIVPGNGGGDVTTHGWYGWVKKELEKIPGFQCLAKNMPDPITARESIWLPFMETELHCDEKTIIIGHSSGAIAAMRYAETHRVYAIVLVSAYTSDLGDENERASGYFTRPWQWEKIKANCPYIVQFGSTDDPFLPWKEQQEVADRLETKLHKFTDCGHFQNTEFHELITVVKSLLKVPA
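system = RBBP9 protein | input = RBBP9 at 2.5 µM in dispensed solution, before mixing | measured by = fluorescence polarization (mP), excitation 525 nm, emission 598 nm | incubation = enzyme-compound preincubation 30 min, then probe labeling 45 min, 25 °C | buffer or medium = Tris-NaCl-Pluronic buffer, pH 8.0 | compound = single dose 7.94 µM | also added = FP-Rh probe, 375 nM dispensing solution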
LYPLA2 counter: LYPLA2 inhibitors, primary screen, counter-screen for PME1 inhibitor project, biochemical, fluorescence polarization, FP-Rh probe ABPP | recombinant LYPLA2 | inhibition, % at 5.9 µM | 0.38% of 320,000 active | Acyl-protein thioesterase 2 (Homo sapiens), O95372;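 active means inhibition above the screen-wide mean plus 3 SD, limit set per campaign, cut at about 26% in these data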;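 further: 0% = LYPLA2 with DMSO and 100% = wells lacking LYPLA2 enzyme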
PAD4 inh: human PAD4 inhibitors, primary screen, biochemical, fluorescence polarization, 1536-well format. inhibition, % at 6.36 µM. Protein-arginine deiminase type-4 (Homo sapiens), Q9UM07. recombinant PAD4, RCA probe fluorescence polarization. 0.41% of 330,000 active. AID 485272, 2010;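 active means percent inhibition above a cutoff equal to the mean of all tested compounds plus 3 SD, cut at about 15% in these data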;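 further: 0% = PAD4 with RCA probe and DMSO and 100% = probe without PAD4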
LYPLA1 inh: LYPLA1 inhibitors, primary screen, counter-screen for PME1 inhibitor project, biochemical, fluorescence polarization, FP-Rh probe ABPP | Acyl-protein thioesterase 1 (Homo sapiens), O75608 | recombinant LYPLA1 | inhibition, % at 5.9 µM | 0.16% of 320,000 active | AID 2174, 2009;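 active means inhibition above the mean of all tested compounds plus 3 SD, set per campaign, cut at about 14% in these data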;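 further: inhibitors block serine hydrolase probe labeling of LYPLA1 so polarization falls; 0% = enzyme with DMSO and 100% = wells lacking LYPLA1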
Target sequence (O75608 whole entry, looked up): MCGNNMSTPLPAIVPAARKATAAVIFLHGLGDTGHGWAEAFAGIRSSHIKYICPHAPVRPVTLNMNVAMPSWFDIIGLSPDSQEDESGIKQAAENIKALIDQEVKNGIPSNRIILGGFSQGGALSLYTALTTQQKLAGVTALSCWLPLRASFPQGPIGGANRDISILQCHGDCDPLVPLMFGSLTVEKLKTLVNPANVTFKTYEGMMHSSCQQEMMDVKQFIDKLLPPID
Fam108B counter: mouse Fam108B serine hydrolase inhibitors, primary screen, counter-screen for RBBP9 inhibitor project, biochemical, fluorescence polarization. recombinant Fam108B, FP-Rh probe fluorescence polarization. inhibition, % at 9.51 µM. 0.33% of 300,000 active. AID 1947, 2009;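 active means inhibition above the screen mean inhibition plus 3 SD, computed separately per campaign, cut at about 18% in these data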;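 further: inhibitors lower polarization as less probe binds the enzyme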
PME-1 inh: PME-1 inhibitors via competitive probe labeling, primary screen, biochemical, fluorescence polarization, FP-Rh probe, HTS; recombinant PME-1; inhibition, % at 5.9 µM; 0.53% of 320,000 active; Protein phosphatase methylesterase 1 (Homo sapiens), Q9Y570;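 active means inhibition above the campaign mean of all compounds plus 3 SD, cut at about 26% in these data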;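 further: competitive labeling of PME-1 active site by serine hydrolase directed probe; 0% = PME-1 with DMSO and 100% = wells lacking PME-1 enzyme; inhibitors block probe labeling so polarization falls and inhibition rises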
* = called active by the depositor; . = no result given. In the library only some 1.3% were active in any assay of this set; here they are far more common.

SMILES	RBBP9 inhibitor	LYPLA2 counter	PAD4 inh	LYPLA1 inh	Fam108B counter	PME-1 inh
Cc1nc(C(=O)Nc2ccc(Cl)cc2)sc1C1(C)CC(c2cccc([N+](=O)[O-])c2)=NO1 (configuration not stated)	.	-4.2	3.3	-6.0	-1.6	-3.5
COC(=O)N1C(=O)[C@](CC(C)C)(c2ccccc2)N1C(=O)OC	.	4.7	-0.7	0.1	5.5	27.6*
O=C1Nc2ccc(Br)cc2/C1=C/c1ccc(C(=O)O)cc1	.	-2.1	-0.7	-0.9	1.0	-1.4
O=C(O)/C=C/c1cn(-c2ccccc2)nc1-c1cccc([N+](=O)[O-])c1	-3.8	4.2	-1.7	2.9	-5.7	7.2
CC(=O)Nc1ccc(NC2=C(Cl)C(=O)c3ccccc3C2=O)cc1	-2.6	.	.	.	.	.
Cc1cc(=O)n2nc(N3CCC(C(=O)N4CCN(c5ccccc5)CC4)CC3)sc2n1	.	19.8	-0.8	1.3	-3.0	-2.5
Cc1ccc(C(=O)Nc2nnc(CC(=O)N/N=C/c3ccc(O)c(O)c3)s2)cc1	.	-7.3	-12.0	-15.3	17.9	29.0*
CCn1c(=O)c2cc(C(=O)Nc3ccc(OC)cc3OC)sc2c2ccccc21	-8.9	-0.1	-3.9	3.1	-0.9	31.9*
CC(C)=CCc1cc2c(=O)c3c(O)c4c(cc3oc2c(O)c1O)OC(C)C4(C)C (configuration not stated)	.	-36.9	0.2	-29.2	-2.5	29.7*
CCO[C@@H]1OC(C(=O)N2CCN(Cc3ccccc3)CC2)=C[C@H](c2cn(C(C)=O)c3ccccc23)[C@H]1CCCO	3.8	4.0	3.6	-0.9	3.7	71.1*
CCN1CCN(c2nc(Nc3ccc(NC(C)=O)cc3)nc(Nc3ccc(NC(C)=O)cc3)n2)CC1	1.3	1.4	-1.1	4.7	-1.3	-3.4
O=C(c1ccccc1)N1CCOC12CCN(c1ncc(C(F)(F)F)cc1Cl)CC2	1.1	7.7	-2.1	2.3	-1.3	-1.3
Oc1cc(Nc2ccccc2)cc2cccnc12	.	.	-10.2	.	.	.
COc1ccc(-c2csc(NC(=O)c3ccccc3NS(=O)(=O)c3ccc(F)c(F)c3)n2)cc1	-3.8	12.4	-8.4	4.0	17.9	31.2*
O=C(Nc1nc(-c2ccccn2)cs1)C1CC(=O)N(c2ccc3c(c2)OCCO3)C1 (configuration not stated)	5.6	-3.8	-0.2	1.8	0.6	2.8
O=C(C1CCN(S(=O)(=O)c2cccc3cccnc23)CC1)N1CCn2c1nc1ccccc12	-7.2	-4.9	-1.4	1.8	0.6	28.1*
O=C(O)c1cc(O)c2c(c1)C(=O)c1cccc(O)c1C2=O	26.8*	-3.3	-3.0	0.0	12.3	4.6
COc1ccc(OC)c(NC(=O)Nc2nnc(N3CCC(C)CC3)s2)c1	-11.0	-11.3	-2.0	-3.6	1.9	29.2*
O=C(Nc1ccnn1C1CCN(C(=O)c2ccc(F)cc2)CC1)C1CCOC1 (configuration not stated)	.	0.3	0.4	-4.9	3.1	0.1
O=C(O)/C=C/c1cn(-c2ccccc2)nc1-c1ccc(-c2ccc([N+](=O)[O-])cc2)o1	-4.8	0.4	-6.6	0.9	-10.6	27.3*
CCCC[n+]1c(C)sc2cc(OC)ccc21	-5.7	-0.6	14.4	2.8	7.0	-6.8
COc1cc(C2Nc3cccc4cccc(c34)N2)ccc1OC(C)=O	-5.5	-0.8	-5.2	-7.8	22.1*	15.8
O=C(N/N=C/c1ccc([N+](=O)[O-])cc1)c1cccc(N2CCCC2=O)c1	.	7.8	-0.1	5.0	-2.1	1.5
O=C(N/N=C/c1c[nH]c2ccccc12)c1sc2ccccc2c1Cl	-1.9	0.4	-1.4	-7.6	14.0	32.5*
Cc1nn(C)c(C)c1N1C(=O)c2cccc3c(N)ccc(c23)C1=O	-0.2	12.9	31.2*	11.3	9.9	17.9
COc1cccc2cc(-c3ccnc(=S)[nH]3)oc12	-4.6	-3.6	44.6*	-0.3	1.4	8.0
Cc1nn(C)c(C)c1N1C(=O)c2cccc3c(Br)ccc(c23)C1=O	-4.0	-2.1	4.9	-0.5	0.8	8.9

Source: PubChem BioAssay
